The test system of test [1] is A2780. The test can be described thus: Induction of cell cycle arrest in human A2780 cells assessed as accumulation of cells in G2/M phase by measuring CDK1 phosphorylation on Tyr15 incubated for 24 hrs by Western blotting analysis. The test is classed as functional, cell-based. As to conditions: dose 0.02-0.2 µmol/L. In short, it runs like this: (§1)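 A2780 ovarian carcinoma cells treated 24 h with a range of concentrations, with DMSO and nocodazole controls. 20 µg protein extract separated by SDS-PAGE and immunoblotted with chemiluminescent detection. Probed for total and phospho-Thr210 PLK1, phospho-Ser10 histone H3, phospho-Thr199 NPM and phospho-Tyr15 CDK1. Total NPM, tubulin and total CDK1 served as loading controls.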

The target in test [2] is Serine/threonine-protein kinase PLK1 (Homo sapiens) (UniProt P53350). The test can be described thus: Inhibition of PLK1 in human A2780 cells assessed as increased Histone H3 phosphorylation on Ser10 by Western blotting analysis. The test is classed as cell-based. A general note: A western blot detects proteins with antibodies after separation by electrophoresis.
Chain of Serine/threonine-protein kinase PLK1 (Homo sapiens) (P53350 whole entry): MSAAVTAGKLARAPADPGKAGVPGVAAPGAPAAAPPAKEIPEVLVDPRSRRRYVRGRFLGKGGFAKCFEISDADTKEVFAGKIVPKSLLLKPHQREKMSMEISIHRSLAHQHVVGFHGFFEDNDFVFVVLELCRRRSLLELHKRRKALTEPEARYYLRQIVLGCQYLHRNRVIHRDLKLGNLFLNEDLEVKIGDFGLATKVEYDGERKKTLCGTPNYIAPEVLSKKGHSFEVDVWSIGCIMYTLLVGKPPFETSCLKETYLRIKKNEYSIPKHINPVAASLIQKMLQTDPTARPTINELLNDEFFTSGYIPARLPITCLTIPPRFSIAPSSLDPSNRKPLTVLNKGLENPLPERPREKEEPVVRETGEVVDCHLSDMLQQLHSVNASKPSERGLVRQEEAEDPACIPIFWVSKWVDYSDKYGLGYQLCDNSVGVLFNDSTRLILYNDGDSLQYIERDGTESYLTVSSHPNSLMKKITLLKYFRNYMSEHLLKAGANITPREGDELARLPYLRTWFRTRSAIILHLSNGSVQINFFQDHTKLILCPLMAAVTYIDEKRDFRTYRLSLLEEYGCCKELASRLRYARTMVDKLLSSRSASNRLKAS
Test [3] deals with A2780. Description: Induction of cell cycle arrest in human A2780 cells assessed as accumulation of cells in G2/M phase by measuring PLK1 phosphorylation on Thr210 incubated for 24 hrs by Western blotting analysis. Particulars: dose 0.02-0.2 µmol/L. The test is classed as functional, cell-based. In short, it runs like this:
as §1

The subject of test [4] is A2780. The test can be described thus: Induction of cell cycle arrest in human A2780 cells assessed as accumulation of cells in G2/M phase by measuring upregulated PLK1 expression incubated for 24 hrs by Western blotting analysis. The class given is functional, cell-based. As to conditions: dose 0.02-0.2 µmol/L. In short, it runs like this: as §1
Test [5] has as its system A2780. Description: Induction of cell cycle arrest in human A2780 cells assessed as accumulation of cells in G2/M phase by measuring NPM phosphorylation on Thr199 incubated for 24 hrs by Western blotting analysis. The test is classed as functional, cell-based. Particulars: dose 0.02-0.2 µmol/L. A digest of the protocol:
as §1

In test [6] the target is Serine/threonine-protein kinase PLK1 (Homo sapiens) (UniProt P53350). The test can be described thus: Inhibition of PLK1 in human A2780 cells assessed as decreased TCTP phosphorylation on Ser46 by Western blotting analysis. Particulars: time 1.0 hrs.
Test [7] relates to A2780. Description: Induction of cell cycle arrest in human A2780 cells assessed as accumulation of cells in G2/M phase by measuring Histone H3 phosphorylation on Ser10 incubated for 24 hrs by Western blotting analysis. The class given is functional, cell-based. Particulars: dose 0.02-0.2 µmol/L. A digest of the protocol: as §1
Test [8] concerns the target Serine/threonine-protein kinase PLK1 (Homo sapiens) (UniProt P53350). The test can be described thus: Inhibition of PLK1 in human A2780 cells assessed as increased NPM phosphorylation on Thr199 by Western blotting analysis. The class given is cell-based.
Test [9] can be described thus: Antitumor activity against human Acute myeloid leukemic cell xenografted in nu/nu mouse assessed as increase in median survival time at 75 mg/kg, iv administered for 5 days and measured after 7 days in presence of NMS-P937 (reference value: 34 days). The class given is functional, Leukemia cell. As to conditions: time 5 day. A general note: A xenograft is tissue or cells of one species grown in another, often human tumour cells in immunodeficient mice.

The next test relates to HT-29. The test can be described thus: Antitumor activity against human HT-29 cells xenografted in nu/nu mouse assessed as tumor growth inhibition at 45 mg/kg, iv administered for 4 days relative to control. The class given is functional. Particulars: HT-29, 96 h, time 4 day, read-out: TGI.
Test [10] is described as follows: Antitumor activity against human Acute myeloid leukemic cell xenografted in nu/nu mouse assessed as increase in median survival time at 75 mg/kg, iv administered for 5 days and measured after 7 days (reference value: 34 days). The class given is functional, Leukemia cell. Particulars: time 5 day.

Molecules are shown by their SMILES. The source made the active and inactive calls. The rule behind the calls is not given here.

On to `COC(=O)Nc1nc2cc(C(=O)c3cccs3)ccc2[nH]1`, for which the result in the test with A2780 [1], in the test on A2780 [3], with A2780 [4], in the test with A2780 [5] and in the test with A2780 [7] was Active. For the same compound, the inhibition entry in test [2], in test [6] and in test [8] was “Active” throughout.
Regarding `CCc1c2c(nc3ccc(OC(=O)N4CCC(N5CCCCC5)CC4)cc13)-c1cc3c(c(=O)n1C2)COC(=O)[C@]3(O)CC` [IRINOTECAN], the Time turned out to be 79 days in [9] and 67 days in [10]. In the test on HT-29, the inhibition in vivo at 45 mg/kg worked out at 64%.

The record behind these values is ChEMBL document CHEMBL5678806, “NMS-P937, an orally available, specific small-molecule polo-like kinase 1 inhibitor with antitumor activity in solid and hematologic malignancies” (Mol Cancer Ther, 2012).
